The text below walks through data of ChEMBL document CHEMBL4020824, “Discovery of Potent and Orally Bioavailable Dihydropyrazole GPR40 Agonists” (J Med Chem, 2018).

Activity calls are given as the source filed them. The calls are words filed in the database; no cut-off is given here. A value given as a limit tells only on which side of the number the result lay.

Data set [1] addresses T1, Free fatty acid receptor 1 (Homo sapiens, UniProt O14842). Briefly: Agonist activity at human GPR40 expressed in CHOA12 cells assessed as induction of Ca2+ mobilization by FLIPR assay. The data set is classed as functional, cell-based. In general terms: A change in cytosolic calcium serves as a functional read-out for many receptors and channels.
Data set [2] addresses T1, Free fatty acid receptor 1. As to the kind of experiment: Agonist activity at human GPR40 expressed in CHOA12 cells assessed as induction of Ca2+ mobilization at 8.3 uM by FLIPR assay relative to compound 2. The class given is functional, cell-based.
Data set [3] in a line: Half life in CD1 mouse at 1 mg/kg, iv administered as bolus dose or 1 mg/kg, po administered as single dose measured up to 24 hrs post dose by LC-MS/MS analysis. The class given is ADME, organism-based. To be noted: in vivo.
The nature of data set [4]: Oral bioavailability in C57BL6 mouse at 3 mg/kg administered as single dose via gavage measured up to 24 hrs post dose by LC-MS/MS analysis. The class given is ADME, organism-based. The note with it: in vivo.
The test system of data set [5] is Liver. As to the kind of experiment: Half life in rat liver microsomes at 1 to 3 uM incubated for 20 mins in presence NADPH measured up to 90 mins by LC/MS/MS analysis. The data set is classed as ADME, microsome. The note with it: microsomes, 20 min, 3 µM. In general terms: Liver microsomes are a subcellular fraction often used to study metabolism.
The subject of data set [6] is Liver. Briefly: Half life in human liver microsomes at 1 to 3 uM incubated for 20 mins in presence NADPH measured up to 90 mins by LC/MS/MS analysis. The data set is classed as ADME, microsome. The note with it: microsomes, 20 min, 3 µM.
Data set [7] is described as follows: Cmax in cynomolgus monkey at 0.5 mg/kg, po administered as single dose measured up to 24 hrs post dose by LC-MS/MS analysis. The data set is classed as ADME, organism-based, Macaca fascicularis. Details: dose 0.5 mg/kg, route oral. To be noted: in vivo.
A short description of data set [8]: Clearance in Sprague-Dawley rat at 1 mg/kg, iv administered as single dose measured up to 24 hrs post dose by LC-MS/MS analysis. The note with it: in vivo. The class given is ADME, organism-based.
Data set [9] in a line: Oral bioavailability in Sprague-Dawley rat at 3 mg/kg administered via gavage as single dose measured up to 24 hrs post dose by LC-MS/MS analysis. The class given is ADME, organism-based. To be noted: in vivo.
A short description of data set [10]: Volume of distribution at steady state in CD1 mouse at 1 mg/kg, iv via bolus dose or 1 mg/kg, po administered as single dose measured up to 24 hrs post dose by LC-MS/MS analysis. The class given is ADME, organism-based. To be noted: in vivo, read-out: Vdss.
Data set [11] is described as follows: Volume of distribution at steady state in Sprague-Dawley rat at 1 mg/kg, iv administered as single dose measured up to 24 hrs post dose by LC-MS/MS analysis. The class given is ADME, organism-based. To be noted: in vivo, read-out: Vdss.
Data set [12] deals with Liver. Briefly: Stability in rat liver microsomes assessed as parent compound remaining at 1 to 3 uM incubated for 20 mins in presence NADPH measured up to 90 mins by LC/MS/MS analysis. The data set is classed as ADME, microsome. To be noted: microsomes, 20 min, 3 µM. In short, it runs like this:
(§1)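 Human or rat liver microsomal incubations. The read-outs were % parent remaining, % D-ring dealkylation metabolites, % GSH adducts, and half-life (min). The metabolites followed were CYP450-mediated oxidative de-alkylation products (phenols) and GSH conjugates.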

Data set [13] is described as follows: Half life in cynomolgus monkey at 0.2 mg/kg, iv administered as single dose measured up to 24 hrs post dose by LC-MS/MS analysis. The note with it: in vivo. The data set is classed as ADME, organism-based, Macaca fascicularis.
The nature of data set [14]: Oral bioavailability in cynomolgus monkey at 0.5 mg/kg administered via gavage as single dose measured up to 24 hrs post dose by LC-MS/MS analysis. The data set is classed as ADME, organism-based, Macaca fascicularis. To be noted: in vivo.
The nature of data set [15]: Cmax in C57BL6 mouse at 3 mg/kg, po administered as single dose via gavage measured up to 24 hrs post dose by LC-MS/MS analysis. The class given is ADME, organism-based. Set-up: dose 3 mg/kg, route oral. The note with it: in vivo.
Data set [16] addresses T2, Peroxisome proliferator-activated receptor gamma (Homo sapiens, UniProt P37231).
T2 sequence (P37231 whole entry): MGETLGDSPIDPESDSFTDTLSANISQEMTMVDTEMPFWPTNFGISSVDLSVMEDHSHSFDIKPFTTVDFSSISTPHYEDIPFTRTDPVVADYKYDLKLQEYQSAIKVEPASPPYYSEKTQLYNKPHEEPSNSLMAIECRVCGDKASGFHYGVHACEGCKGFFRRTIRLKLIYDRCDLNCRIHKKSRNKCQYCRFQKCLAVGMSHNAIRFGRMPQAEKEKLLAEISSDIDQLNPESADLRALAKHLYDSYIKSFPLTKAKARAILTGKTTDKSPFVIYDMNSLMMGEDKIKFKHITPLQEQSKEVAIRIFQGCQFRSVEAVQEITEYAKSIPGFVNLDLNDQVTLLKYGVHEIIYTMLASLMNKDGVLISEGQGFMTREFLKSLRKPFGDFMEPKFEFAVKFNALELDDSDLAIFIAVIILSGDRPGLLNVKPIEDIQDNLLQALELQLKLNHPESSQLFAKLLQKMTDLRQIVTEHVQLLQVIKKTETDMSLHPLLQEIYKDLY
As to the kind of experiment: Agonist activity at PPARgamma (unknown origin).

A short description of data set [17]: Cmax in Sprague-Dawley rat at 3 mg/kg, po administered as single dose measured up to 24 hrs post dose by LC-MS/MS analysis. The data set is classed as ADME, organism-based. Details: dose 3 mg/kg, route oral. The note with it: in vivo.
Data set [18] can be described thus: Volume of distribution at steady state in cynomolgus monkey at 0.2 mg/kg, iv administered as single dose measured up to 24 hrs post dose by LC-MS/MS analysis. The data set is classed as ADME, organism-based, Macaca fascicularis. To be noted: in vivo, read-out: Vdss.
Data set [19] can be described thus: Tmax in cynomolgus monkey at 0.5 mg/kg, po administered as single dose measured up to 24 hrs post dose by LC-MS/MS analysis. The class given is ADME, organism-based, Macaca fascicularis. The note with it: in vivo.
The nature of data set [20]: Half life in Sprague-Dawley rat at 1 mg/kg, iv administered as single dose measured up to 24 hrs post dose by LC-MS/MS analysis. The data set is classed as ADME, organism-based. To be noted: in vivo.
The nature of data set [21]: Tmax in C57BL6 mouse at 3 mg/kg, po administered as single dose measured up to 24 hrs post dose by LC-MS/MS analysis. The class given is ADME, organism-based. The note with it: in vivo.
The nature of data set [22]: Tmax in Sprague-Dawley rat at 3 mg/kg, po administered as single dose measured up to 24 hrs post dose by LC-MS/MS analysis. The class given is ADME, organism-based. To be noted: in vivo.
Data set [23] in a line: Clearance in CD1 mouse at 1 mg/kg, iv administered as bolus dose or 1 mg/kg, po administered as single dose measured up to 24 hrs post dose by LC-MS/MS analysis. The class given is ADME, organism-based. To be noted: in vivo.
Data set [24] concerns Liver. As to the kind of experiment: Stability in human liver microsomes assessed as parent compound remaining at 1 to 3 uM incubated for 20 mins in presence NADPH measured up to 90 mins by LC/MS/MS analysis. The data set is classed as ADME, microsome. The note with it: microsomes, 20 min, 3 µM. Put shortly: as §1
A short description of data set [25]: Clearance in cynomolgus monkey at 0.2 mg/kg, iv administered as single dose measured up to 24 hrs post dose by LC-MS/MS analysis. The data set is classed as ADME, organism-based, Macaca fascicularis. To be noted: in vivo.
A further data set relates to Mus musculus. As to the kind of experiment: Antidiabetic activity in C57BL/6J mouse assessed as glucose lowering effect at 1 mg/kg, po administered 1 hr prior to glucose challenge measured after 120 mins by IPGTT. The data set is classed as functional, organism-based.
Data set [26] concerns Liver. As to the kind of experiment: Drug level in human liver microsomes treated with 2-((4S,5S)-1-(4-(((3R,4R)-1-(5-Ethoxy-2-fluorophenyl)-3-methylpiperidin-4-yl)oxy)phenyl)-4-methyl-3-(trifluoromethyl)-4,5-dihydro-1H-pyrazol-5-yl)acetic acid at 1 to 3 uM incubated for 20 mins in presence of NADPH measured after 90 mins by LC/MS/MS analysis. The class given is ADME, microsome. Put shortly: as §1

The subject of data set [27] is Liver. Briefly: Drug level in rat liver microsomes treated with 2-((4S,5S)-1-(4-(((3R,4R)-1-(5-Ethoxy-2-fluorophenyl)-3-methylpiperidin-4-yl)oxy)phenyl)-4-methyl-3-(trifluoromethyl)-4,5-dihydro-1H-pyrazol-5-yl)acetic acid at 1 to 3 uM incubated for 20 mins in presence of NADPH measured after 90 mins by LC/MS/MS analysis. The class given is ADME, microsome. Put shortly:
as §1

T1 sequence (O14842 whole entry): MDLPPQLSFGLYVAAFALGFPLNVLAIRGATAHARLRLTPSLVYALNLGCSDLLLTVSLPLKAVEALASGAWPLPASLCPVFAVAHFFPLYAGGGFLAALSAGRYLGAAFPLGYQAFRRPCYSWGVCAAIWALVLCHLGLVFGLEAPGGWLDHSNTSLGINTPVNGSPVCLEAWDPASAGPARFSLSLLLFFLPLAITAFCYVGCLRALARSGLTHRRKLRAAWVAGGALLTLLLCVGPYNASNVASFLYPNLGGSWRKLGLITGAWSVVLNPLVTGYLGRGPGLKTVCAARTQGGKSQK

For orientation: EC50 means the concentration needed to bring the measured effect to its halfway point. As for `COc1cc(N2CCC(Oc3ccc(N4N=C(C(F)(F)F)[C@@H](C)[C@@H]4CC(=O)O)cc3)CC2)c(F)cn1`, the EC50 in [1] is 150 to 180 nM.

In the case of `CCOc1ccc(F)c(N2CCC(Oc3ccc(N4N=C(C(F)(F)F)[C@@H](C)[C@@H]4CC(=O)O)cc3)CC2)c1`, in [1], the EC50 was determined as 220 nM.

Take `COc1ccc(F)c(N2CC[C@@H](COc3ccc(N4C[C@H](C(F)(F)F)C[C@@H]4CC(=O)O)cc3)C2)c1`: the result in data set [2] was Active.

`COc1ccc(F)c(N2CC[C@@H](Oc3ccc(N4N=C(C(F)(F)F)[C@@H](C)[C@@H]4CC(=O)O)cc3)[C@H](F)C2)c1`: in [1], the 50% effective concentration (EC50) is 70 nM.

As usually defined, the half-life is the time in which the quantity being followed falls by half. A word on the bioavailability: it is the share of a dose that reaches the circulation, judged against a reference dose that is usually intravenous. Broadly, the Cmax is the peak of the concentration-time curve. In general, Tmax refers to the time at which the peak concentration occurs. Consider `COc1ccc(F)c(N2CCC(Oc3ccc(N4N=C(C(F)(F)F)[C@@H](C)[C@@H]4CC(=O)O)cc3)CC2)c1`, for which the half-life in [3] was 1.5 h; in data set [13], 5.3 h; in data set [20], 1.4 h. For the same compound, the half-maximal effective concentration (EC50) in [1] is 110 nM; in [16], greater than 50000 nM. Besides, the figures for the bioavailability in data set [4], in data set [9] and in [14] were 96%, 36% and 66%, respectively. Besides, the figures for the t1/2 in the data set on Liver [5] and with Liver [6] were 0.383 h and 0.8 h, respectively. Also, the Cmax in [7] came out at 200 nM; in data set [15], 3400 nM; in data set [17], 1100 nM. The results for the clearance in data set [8], in data set [23] and in [25] were 17 mL/min/kg, 6 mL/min/kg and 6.6 mL/min/kg, respectively. Also, the Vd in [10] was 0.8 L/kg; in data set [11], 0.6 L/kg; in data set [18], 1.7 L/kg. The Stability with Liver [12] is recorded as 27%; in the data set on Liver [24] it was 42%. Besides, the values for the Tmax in data set [19], in data set [21] and in data set [22] were 2 h, 1 h and 0.7 h, respectively.

Consider `COc1ccc(C#N)c(N2CCC(Oc3ccc(N4N=C(C(F)(F)F)[C@@H](C)[C@@H]4CC(=O)O)cc3)CC2)c1`, for which the EC50 in data set [1] came to 680 nM.

On to `COc1ccc(F)c(-c2ccc(Cc3ccc(N4C[C@H](C(F)(F)F)C[C@@H]4CC(=O)O)cc3)c(C)c2)c1`, for which the result in the data set with Mus musculus was Active.

Turning to `COc1ccc(F)c(-c2ccc(Cc3ccc(N4N=C(C(F)(F)F)[C@@H](C)[C@@H]4CC(=O)O)cc3)c(C)c2)c1`, the half-maximal effective concentration (EC50) in data set [16] was found to be 2600 nM.

In the case of `COc1ccc(F)c(N2CCC(Oc3ccc(N4C[C@H](C(F)(F)F)C[C@@H]4CC(=O)O)cc3)CC2)c1`, the outcome in data set [2] was Active.

Take `COc1ccc(F)c(N2CCC(Cc3ccc(N4C[C@H](C(F)(F)F)C[C@@H]4CC(=O)O)cc3)CC2)c1`: in [2], the outcome was Active.

With `C[C@@H]1CN(c2cc(O)ccc2F)CC[C@H]1Oc1ccc(N2N=C(C(F)(F)F)[C@@H](C)[C@@H]2CC(=O)O)cc1`, the Drug uptake result in the data set on Liver [26] and in the data set with Liver [27] was “Metabolite_Detected” each time.
